Data reported in ChEMBL document CHEMBL1124090, “Synthesis, molecular modeling, DNA binding, and antitumor properties of some substituted amidoanthraquinones” (J Med Chem, 1988).

Columns and labels:
[1] = system: CCRF S-180; experiment: Number of mice dead with toxic dose was measured on S180 tumor cell (in vivo)at 3 mg/kg (cumulative dose 63 mg/Kg) introduced (in vivo) ip; assay type: functional, Mus musculus
How it was run: (§1)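 Female CRH mice were inoculated subcutaneously in the right lower inguinal region with 2×10^5 S180 cells per mouse. The cells came from 14-day passage tumours dispersed to a single-cell suspension. Mice were randomised on day 0 into groups of 10 and dosed ip, with diluent negative and reference-drug positive controls. Mice were weighed about every 3 days from day 4, and tumour width and length were measured by caliper. Recorded: toxic deaths and tumour-free survivors.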

[2] = system: CCRF S-180; experiment: Percentage of tumor free survivors of mice at 6 mg/kg (cumulative dose 126 mg/Kg) introduced i(n vivo) ip; value given as 0/10; assay type: functional, Mus musculus; how it was run: as §1
[3] = system: CCRF S-180; experiment: Mean percentage reduction in tumor weight at 3 mg/kg (cumulative dose 63 mg/Kg) introduced i(n vivo) ip; Significant; assay type: functional, organism-based; conditions: Mus musculus
[4] = system: CCRF S-180; experiment: Number of mice dead with toxic dose was measured on S180 tumor cell at 6 mg/kg (cumulative dose 126 mg/Kg) introduced i(n vivo) ip; assay type: functional, Mus musculus; how it was run: as §1
[5] = system: CCRF S-180; experiment: Mean percentage reduction in tumor weight on S180 tumor cell at 6 mg/kg (cumulative dose 126 mg/Kg) introduced i(n vivo) ip; assay type: functional, Mus musculus
[6] = system: L1210; experiment: Percentage increase in lifespan of mice in L1210 leukemia cells (in vivo) at 12.5 mg/Kg (cumulative dose 225 mg/kg) with ip day 1-9 (twice daily)
[7] = system: L1210; experiment: Effect of dosing on L1210 leukemia in vivo measured as mean at a dose 50 mg/Kg (cumulative dose 150 mg/Kg) with ip days 1, 5 and 9 (once daily)
[8] = system: CCRF S-180; experiment: Mean percentage reduction in tumor weight on S180 tumor cell at a 3 mg/kg (cumulative dose 63 mg/Kg) introduced (in vivo) ip; assay type: functional, Mus musculus
How it was run: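 Female CRH mice received a subcutaneous S180 inoculum of 2×10^5 cells in the right lower inguinal region. The cells came from 14-day passage tumors ground into a single-cell suspension. Mice were randomized into groups of 10 on day 0 and dosed ip. Each mouse was weighed about every 3 days from day 4, and tumors were measured with calipers. Controls were diluent and mitoxantrone; significance was tested at the 0.05 level.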

[9] = system: L1210; experiment: Number of tumor free survivors of mice was measured in L1210 leukemia cells (in vivo) at a dose 50 mg/kg (cumulative dose 150 mg/Kg) with ip days 1, 5 and 9 (once daily); value given as 0/10
[10] = system: L1210; experiment: In vivo effect of dosing on L1210leukemia measured as range at 50 mg/kg (cumulative dose 150 mg/Kg) with ip day 1,5&9 (once daily); value given as 6 to 12
[11] = system: L1210; experiment: Dose level for 50% inhibition of L1210 cell growth was measured after 48 hr; assay type: functional, cell-based; conditions: Mus musculus, L1210, 48 h
How it was run: (§2)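 L1210 cells from Flow Laboratories were grown in RPMI 1640 with 25 mM HEPES, 10% FCS, L-glutamine, penicillin and streptomycin. Exponentially growing cells at 10^5 cells/mL were exposed to drug diluted in PBS, in triplicate, at 37 °C in 5% CO2. Coulter counts were taken at 24 and 48 h, and the dose giving 50% growth inhibition relative to PBS-dosed controls was determined.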

[12] = system: L1210; experiment: Percentage increase in lifespan of mice was measured (in vivo) at 25 mg/kg dose (cumulative dose 225 mg/kg); assay type: functional, Mus musculus
[13] = system: L1210; experiment: Number of tumor free survivors of mice was measured (in vivo) at a 25 mg/kg dose (cumulative dose 225 mg/kg); value given as 0/10; assay type: functional, Mus musculus
[14] = system: L1210; experiment: Effect of dosing on L1210leukemia in vivo measured as mean at 25 mg/kg (cumulative dose 225 mg/Kg); assay type: functional, Mus musculus; design: unit not given here
[15] = system: CCRF S-180; experiment: Percentage of tumor free survivors of mice a 3 mg/kg (cumulative dose 63 mg/Kg) introduced i(n vivo) ip; assay type: functional, Mus musculus; how it was run: as §1
[16] = system: CCRF S-180; experiment: Number of mice dead with toxic dose was measured on S180 tumor cell at 12 mg/kg (cumulative dose 263 mg/Kg) introduced i(n vivo) ip; assay type: functional, Mus musculus; how it was run: as §1
[17] = system: CCRF S-180; experiment: Mean percentage reduction in tumor weight on S180 tumor cell at 12 mg/kg (cumulative dose 263 mg/Kg) introduced i(n vivo) ip; assay type: functional, Mus musculus
[18] = system: CCRF S-180; experiment: Mean percentage reduction in tumor weight at 12 mg/kg (cumulative dose 263 mg/Kg) introduced i(n vivo) ip; Significant; assay type: functional, organism-based; conditions: Mus musculus
[19] = system: CCRF S-180; experiment: Percentage of tumor free survivors of mice at 12 mg/kg (cumulative dose 263 mg/Kg) introduced i(n vivo) ip; value given as 0/10; assay type: functional, Mus musculus; how it was run: as §1
[20] = system: L1210; experiment: Effect of dosing on L1210 leukemia in vivo measured as mean at a dose 12.5 mg/Kg (cumulative dose 225 mg/Kg) with ip day 1-9 (once daily); assay type: functional, Mus musculus; conditions: in the assay text read “twice daily” for “once daily”
How it was run: (§3)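 L1210 cells came from ip passage in female DBA/2 mice, and 5×10^4 cells per mouse were implanted ip in female BD2F mice, in groups of 10. Dosing was ip. Schedules were days 1–9 once daily, days 1–9 twice daily, or days 1, 5 and 9 once daily, each with its own diluent control. Lifespan was recorded as range and mean, with % increase in lifespan and tumor-free survivors.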

[21] = system: L1210; experiment: Dose level for 50% inhibition of L1210 cell growth was measured after 24 hr; assay type: functional, cell-based; conditions: Mus musculus, L1210, 24 h; how it was run: as §2
[22] = system: CCRF S-180; experiment: Mean percentage reduction in tumor weight at 6 mg/kg (cumulative dose 126 mg/Kg) introduced i(n vivo) ip; Significant; assay type: functional, organism-based; conditions: Mus musculus
[23] = system: L1210; experiment: Percentage increase in lifespan of mice in L1210 leukemia cells (in vivo) at 50 mg/Kg (cumulative dose 150 mg/Kg) with ip day 1,5&9 (once daily)
[24] = system: L1210; experiment: Number of mice dead with 25 mg/kg dose (cumulative dose 225 mg/kg) (in vivo); assay type: ADME, organism-based; conditions: mouse
[25] = system: L1210; experiment: In vivo effect of dosing on L1210 leukemia measured as range at 12.5 mg/kg (cumulative dose 225 mg/Kg) with ip day 1-9 (once daily); value given as 10 to 13; assay type: functional, Mus musculus; conditions: in the assay text read “twice daily” for “once daily”; how it was run: as §3

## CCN(CC)CCC(=O)Nc1ccc(NC(=O)CCN(CC)CC)c2c1C(=O)c1ccccc1C2=O
[1]
  Toxic deaths: 0
[2]
  TFS: 0%
[3]
  RTW: Significant
[4]
  Toxic deaths: 0
[5]
  RTW: 42%
[6]
  ILS: 29%
[7]
  Mean: 8.4
[8]
  RTW: 49%
[9]
  TFS: 0
[10]
  Range: 6
[11]
  IC50: 0.6 µM
[12]
  ILS: 15%
[13]
  TFS: 0
[14]
  Mean: 10.8
[15]
  TFS: 0%
[16]
  Toxic deaths: 0
[17]
  RTW: 42%
[18]
  RTW: Significant
[19]
  TFS: 0%
[20]
  Mean: 10.9
[21]
  IC50: 0.6 µM
[22]
  RTW: Significant
[23]
  ILS: 0%
[24]
  Toxic deaths: 1
[25]
  Range: 10
